From ChEMBL document CHEMBL1795205, “The new 5- or 6-azapyrimidine and cyanuric acid derivatives of l-ascorbic acid bearing the free C-5 hydroxy or C-4 amino group at the ethylenic spacer: CD-spectral absolute configuration determination and biological activity evaluations” (Eur J Med Chem, 2011)

How the values were obtained:
[1] = test system: HepG2; assay: Cytostatic activity against human HepG2 cells assessed as inhibition of cell proliferation after 72 hrs by MTT assay; assay type: functional, cell-based; settings: HepG2, 72 h
In short: (§1)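 Monolayer cells grown in DMEM with 10% FBS were seeded on day 0 at 3000–6000 cells/well, set by each line's doubling time. Agents were added the next step in five 10-fold dilutions (0.01–100) for 72 h, with DMSO ≤0.1% and a solvent control. MTT absorbance was converted to percentage growth versus untreated wells on the same plate. Where all PGs exceeded 50, the top concentration was reported as ">". ANOVA/Tukey, p<0.05.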

[2] = test system: SW-620; assay: Cytostatic activity against human SW620 cells assessed as inhibition of cell proliferation after 72 hrs by MTT assay; assay type: functional, cell-based; settings: SW-620, 72 h; in short: as §1
[3] = test system: MIA PaCa-2; assay: Cytostatic activity against human MIAPaCa2 cells assessed as inhibition of cell proliferation after 72 hrs by MTT assay; assay type: functional, cell-based; settings: MIA PaCa-2, 72 h; in short: as §1
[4] = test system: MCF7; assay: Cytostatic activity against human MCF7 cells assessed as inhibition of cell proliferation after 72 hrs by MTT assay; assay type: functional, cell-based; settings: MCF7, 72 h; in short: as §1
[5] = test system: WI-38; assay: Cytotoxicity against human WI38 cells assessed as inhibition of cell proliferation after 72 hrs by MTT assay; assay type: cell-based; settings: WI-38, 72 h; in short: as §1
[6] = test system: HeLa; assay: Cytostatic activity against human HeLa cells assessed as inhibition of cell proliferation after 72 hrs by MTT assay; assay type: functional, cell-based; in short: as §1

## NC1(CCn2c(=O)[nH]c(=O)[nH]c2=O)OC(=O)C(OCc2ccccc2)=C1OCc1ccccc1 (racemic)
[1]
  IC50: > 100 µM
[2]
  IC50: > 100 µM
[3]
  IC50: > 100 µM
[4]
  IC50: 84.9 µM
[5]
  IC50: > 100 µM
[6]
  IC50: 77.1 µM

## Nc1ncn(C[C@H](O)[C@H]2OC(=O)C(OCc3ccccc3)=C2OCc2ccccc2)c(=O)n1
[1]
  IC50: > 100 µM
[2]
  IC50: > 100 µM
[3]
  IC50: 71.7 µM
[4]
  IC50: 73.8 µM
[5]
  IC50: > 100 µM
[6]
  IC50: > 100 µM

## Nc1ncn(CCC2(N)OC(=O)C(OCc3ccccc3)=C2OCc2ccccc2)c(=O)n1 (racemic)
[1]
  IC50: > 100 µM
[2]
  IC50: > 100 µM
[3]
  IC50: > 100 µM
[4]
  IC50: > 100 µM
[5]
  IC50: > 100 µM
[6]
  IC50: > 100 µM

## O=C1O/C(=C\Cn2c(=O)[nH]c(=O)[nH]c2=O)C(O)=C1O
[1]
  IC50: > 100 µM
[2]
  IC50: > 100 µM
[3]
  IC50: > 100 µM
[4]
  IC50: > 100 µM
[5]
  IC50: 35.3 µM
[6]
  IC50: > 100 µM

## O=C1O[C@H]([C@@H](O)Cn2c(=O)[nH]c(=O)[nH]c2=O)C(OCc2ccccc2)=C1OCc1ccccc1
[1]
  IC50: > 100 µM
[2]
  IC50: > 100 µM
[3]
  IC50: > 100 µM
[4]
  IC50: > 100 µM
[5]
  IC50: > 100 µM
[6]
  IC50: > 100 µM

## Cc1cn(CCC2(N)OC(=O)C(OCc3ccccc3)=C2OCc2ccccc2)c(=O)[nH]c1=O (racemic)
[1]
  IC50: > 100 µM
[2]
  IC50: > 100 µM
[3]
  IC50: > 100 µM
[4]
  IC50: 80.4 µM
[5]
  IC50: > 100 µM
[6]
  IC50: > 100 µM

## NC1(CCn2ncc(=O)[nH]c2=O)OC(=O)C(OCc2ccccc2)=C1OCc1ccccc1 (racemic)
[1]
  IC50: > 100 µM
[2]
  IC50: > 100 µM
[3]
  IC50: > 100 µM
[4]
  IC50: > 100 µM
[5]
  IC50: > 100 µM
[6]
  IC50: > 100 µM

## Nc1ncn(C/C=C2\OC(=O)C(O)=C2OCc2ccccc2)c(=O)n1
[1]
  IC50: > 100 µM
[2]
  IC50: > 100 µM
[3]
  IC50: > 100 µM
[4]
  IC50: > 100 µM
[5]
  IC50: > 100 µM
[6]
  IC50: > 100 µM
